Laboratory results reported in ChEMBL document CHEMBL1158375, “Design and synthesis of new N-(fluorenyl-9-methoxycarbonyl) (Fmoc)-dipeptides as anti-inflammatory agents” (Eur J Med Chem, 2009).

What was measured:
Conditions in all cases: Neutrophil
[1] = Antiinflammatory activity in fMLP/cytochalasin B-stimulated human neutrophils assessed as inhibition of elastase release at 10 ug/ml after 5 mins; assay type: functional
Procedure, shortened: (§1)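 Neutrophils from healthy donor blood (dextran sedimentation, Ficoll Hypaque, hypotonic erythrocyte lysis; >98% viable), held in Ca2+-free HBSS pH 7.4 at 4 °C. 5 × 10⁵ cells/mL with 100 μM MeO-Suc-Ala-Ala-Pro-Val-p-nitroanilide, 2 min at 37 °C, drug 5 min, then 100 nM fMLP + 0.5 μg/mL CB. A405 followed continuously; percent of initial rate versus drug-free control. IC50 or % inhibition at 10 μg/mL; mean ± S.E.M., n = 3-4.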

[2] = Antiinflammatory activity in fMLP/cytochalasin B-stimulated human neutrophils assessed as inhibition of superoxide anion generation after 5 mins; assay type: functional, cell-based
Procedure, shortened: (§2)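 Donor neutrophils isolated by dextran sedimentation, Ficoll Hypaque and hypotonic lysis, kept in Ca2+-free HBSS pH 7.4 at 4 °C. Cells given 0.5 mg/mL ferricytochrome c and 1 mM Ca2+, 2 min at 37 °C, drug 5 min, CB 1 μg/mL 3 min, then 100 nM fMLP for 10 min. SOD-inhibitable cytochrome c reduction. IC50 or % inhibition at 10 μg/mL; mean ± S.E.M., n = 3-4.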

[3] = Antiinflammatory activity in fMLP/cytochalasin B-stimulated human neutrophils assessed as inhibition of elastase release after 5 mins; assay type: functional, cell-based; procedure, shortened: as §1
[4] = Antiinflammatory activity in fMLP/cytochalasin B-stimulated human neutrophils assessed as inhibition of superoxide anion generation at 10 ug/ml after 5 mins; assay type: functional; procedure, shortened: as §2

| IC50 [2] [µM] | IC50 [3] [µM] | SMILES | inhibition at 10 µg/mL [1] [%] | inhibition at 10 µg/mL [4] [%] |
| --- | --- | --- | --- | --- |
| 3.3 | – | O=C(N[C@@H](Cc1c[nH]c2ccccc12)C(=O)O)OCC1c2ccccc2-c2ccccc21 | 45.4 | – |
| 14.1 | 14.2 | O=C(N[C@@H](Cc1ccccc1)C(=O)O)OCC1c2ccccc2-c2ccccc21 | – | – |
| – | 6.5 | CC(=O)OC[C@@H](Cc1ccccc1)NC(=O)[C@H](Cc1ccc(O)cc1)NC(=O)OCC1c2ccccc2-c2ccccc21 | – | 8 |
| – | – | CC(=O)OC[C@H](Cc1ccccc1)NC(=O)[C@H](Cc1ccccc1)NC(=O)OCC1c2ccccc2-c2ccccc21 | 39.5 | 2.8 |
| – | – | CC(=O)OC[C@H](Cc1ccccc1)NC(=O)[C@H](Cc1ccc(O)cc1)NC(=O)OCC1c2ccccc2-c2ccccc21 | 22.8 | -0.5 |
| – | – | CC(=O)OC[C@H](Cc1ccccc1)NC(=O)[C@@H](NC(=O)OCC1c2ccccc2-c2ccccc21)C(C)C | 27.7 | -6.3 |
| – | 1.7 | CC(=O)OC[C@@H](Cc1ccccc1)NC(=O)[C@H](Cc1c[nH]c2ccccc12)NC(=O)OCC1c2ccccc2-c2ccccc21 | – | 18.6 |
| – | 5.5 | CC(=O)OC[C@H](Cc1ccccc1)NC(=O)[C@H](Cc1c[nH]c2ccccc12)NC(=O)OCC1c2ccccc2-c2ccccc21 | – | 24.5 |
| – | – | CC(=O)OC[C@H](Cc1ccccc1)NC(=O)[C@@H](N)Cc1ccc(O)cc1 | 22.8 | -0.5 |
| – | – | CC(=O)OC[C@H](Cc1ccccc1)NC(=O)[C@H](Cc1ccccc1)NC(=O)OCc1ccccc1 | 27.2 | 39.3 |
| – | – | CC[C@H](C)[C@H](NC(=O)OCC1c2ccccc2-c2ccccc21)C(=O)N[C@@H](COC(C)=O)Cc1ccccc1 | 22.5 | 6 |
| – | – | CC(=O)OC[C@@H](Cc1ccccc1)NC(=O)[C@@H](NC(=O)OCC1c2ccccc2-c2ccccc21)C(C)C | 34.6 | -2.3 |
| – | – | CC(=O)OC[C@@H](Cc1ccccc1)NC(=O)[C@H](Cc1ccccc1)NC(=O)OCc1ccccc1 | 35.4 | 40.9 |
| – | – | CC(=O)OC[C@H](Cc1ccccc1)NC(=O)[C@H](Cc1cn(C(c2ccccc2)(c2ccccc2)c2ccccc2)cn1)NC(=O)OCC1c2ccccc2-c2ccccc21 | 32 | 9.5 |
| – | 0.8 | CC(=O)OC[C@H](Cc1ccccc1)NC(=O)[C@H](Cc1ccc(OC(C)(C)C)cc1)NC(=O)OCC1c2ccccc2-c2ccccc21 | – | 25.9 |
| – | 12.9 | CC(=O)OC[C@@H](Cc1ccccc1)NC(=O)[C@H](Cc1ccccc1)NC(=O)OCC1c2ccccc2-c2ccccc21 | – | 31.3 |
| – | 14.5 | CC(=O)OC[C@@H](Cc1ccccc1)NC(=O)[C@H](Cc1ccc2ccccc2c1)NC(=O)OCC1c2ccccc2-c2ccccc21 | – | 2.1 |
| – | – | CC(=O)OC[C@H](Cc1ccccc1)NC(=O)[C@H](Cc1ccc2ccccc2c1)NC(=O)OCC1c2ccccc2-c2ccccc21 | 37.8 | 5 |
| – | – | CC(=O)OC[C@@H](Cc1ccccc1)NC(=O)[C@H](Cc1ccc(OC(C)(C)C)cc1)NC(=O)OCC1c2ccccc2-c2ccccc21 | 31.9 | 22.3 |
| – | – | CC(=O)OC[C@@H](Cc1ccccc1)NC(=O)[C@H](Cc1cn(C(c2ccccc2)(c2ccccc2)c2ccccc2)cn1)NC(=O)OCC1c2ccccc2-c2ccccc21 | -2.9 | 6.6 |
| > 20 | > 20 | CC(=O)OC[C@@H](Cc1ccccc1)NC(=O)[C@@H](N)Cc1ccccc1 | – | – |
| – | – | CC(=O)OC[C@@H](Cc1ccccc1)NC(=O)[C@H](Cc1ccccc1)NC(=O)OC(C)(C)C | 11 | 4.7 |
| 5.5 | 5.6 | CC(C)(C)Oc1ccc(C[C@H](NC(=O)OCC2c3ccccc3-c3ccccc32)C(=O)O)cc1 | – | – |
| > 20 | > 20 | CC(=O)OC[C@H](Cc1ccccc1)NC(=O)[C@@H](N)Cc1ccccc1 | – | – |
| – | – | CC(C)[C@H](NC(=O)OCC1c2ccccc2-c2ccccc21)C(=O)O | 14.5 | 29.4 |
| 12.8 | – | CC[C@H](C)[C@H](NC(=O)OCC1c2ccccc2-c2ccccc21)C(=O)O | 39.8 | – |
| 2.4 | 2.9 | O=C(N[C@@H](Cc1ccc(O)cc1)C(=O)O)OCC1c2ccccc2-c2ccccc21 | – | – |
| – | – | CC[C@H](C)[C@H](NC(=O)OCC1c2ccccc2-c2ccccc21)C(=O)N[C@H](COC(C)=O)Cc1ccccc1 | 25.8 | 2.2 |
| – | – | CC(=O)OC[C@H](Cc1ccccc1)NC(=O)[C@H](Cc1ccccc1)NC(=O)OC(C)(C)C | 18.9 | 42.1 |
| – | 3.7 | CC(=O)OC[C@@H](Cc1ccccc1)NC(=O)[C@@H](N)Cc1ccc(O)cc1 | – | 8 |

| SMILES | IC50 [2] [µM] | IC50 [3] [µM] | inhibition at 10 µg/mL [1] [%] | inhibition at 10 µg/mL [4] [%] |
| --- | --- | --- | --- | --- |
| c1ccc2c(c1)[I+]c1ccccc1-2 [DIPHENYLENEIODONIUM] | 0.7 | – | – | – |
